OXTR agonist: activates the human oxytocin receptor | CHO-OTR cells, Fluo-8 calcium fluorescence; normalized: DMSO 0%, oxytocin 100% | activation, % at 3 µM | hit rate 0.32% among 320,000;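 active means activation above the mean of all tested compounds plus 3 SD, cutoff set per screening run, cut at about 20% in these data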;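 further: peak over basal fluorescence ratio from a 100 s FLIPR kinetic read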
Target sequence (P30559 whole entry, looked up): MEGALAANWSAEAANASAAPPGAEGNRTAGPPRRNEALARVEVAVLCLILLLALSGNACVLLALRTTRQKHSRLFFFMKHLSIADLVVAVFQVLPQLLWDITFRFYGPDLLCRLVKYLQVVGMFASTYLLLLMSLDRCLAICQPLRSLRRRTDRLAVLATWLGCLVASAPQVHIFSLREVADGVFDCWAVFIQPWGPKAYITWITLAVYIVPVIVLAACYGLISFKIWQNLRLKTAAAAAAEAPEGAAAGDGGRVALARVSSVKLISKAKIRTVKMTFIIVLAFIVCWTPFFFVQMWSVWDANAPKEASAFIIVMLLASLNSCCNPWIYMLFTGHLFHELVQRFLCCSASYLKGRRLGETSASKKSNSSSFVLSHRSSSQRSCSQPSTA
zfTRPN1 agonist: agonists of zebrafish TRPN1 channel | HEK293 zebrafish TRPN1-YFP, Fluo-8 calcium fluorescence; 100% = response to 87 µM carbachol | activation, % at 3 µM | hit rate 0.18% among 220,000;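 active means activation above its plate's cutoff, the mean activation of test wells on that plate plus 3 SD, cut at about 19% in these data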;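 further: 0% = DMSO alone and 100% = 87 µM carbachol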
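Assay system: Zebrafish TRPN1-YFP in HEK293 cells | Incubation: Dye loading 1 h at 37 °C, then 30 min room temperature | Measured by: Kinetic Fluo-8 fluorescence, ex 470-495, em 515-575 nm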
OXTR potentiate: potentiates the human oxytocin receptor response; P30559; CHO-OTR cells, Fluo-8 calcium fluorescence, potentiator mode; 0% = oxytocin EC15, 100% = EC100; activation, % at 3 µM; hit rate 0.061% among 320,000; AID 2445;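 active means activation above that plate's cutoff, the mean activation of tested compounds plus 3 SD, cut at about 6.6% in these data, passing the limit was not always enough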;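 further: 100% uses oxytocin at 75 nM as the full agonist control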
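Material: CHO-OTR cells, human receptor; compound dosing: single dose, 3.0 µM nominal final compound concentration; schedule: 6 min compound pre-incubation at room temperature, 100 s kinetic read; measured by: kinetic Fluo-8 calcium fluorescence; read-out basis: % activation vs EC15 and EC100 oxytocin; controls: EC15 oxytocin alone as 0%, 75 nM oxytocin as 100%; replicates: singlicate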
TRPML3 agonist: agonists of human TRPML3 channel | Q8TDD5 | HEK293 TRPML3-YFP, Fluo-8 calcium fluorescence; 100% = the carbachol control signal | activation, % at 3 µM | hit rate 0.29% among 220,000 | AID 1448;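 active means activation above its plate's cutoff, the mean activation of the plate's test wells plus 3 SD, cut at about 12% in these data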;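 further: 0% = DMSO only wells and 100% = carbachol wells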
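Material: HEK293 cells stably carrying human TRPML3-YFP; compound dosing: single dose, 3 µM final nominal compound, 0.3% DMSO final; incubation: 1-h 37 °C dye load, 5-s basal, 120-s post-compound reads; technique: Fluo-8 intracellular calcium fluorescence, excitation 470-495 nm, emission 515-575 nm; read-out basis: percent activation from peak-to-basal fluorescence ratio, scaled between DMSO and carbachol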
V1R ag counter: activates human V1a receptor in oxytocin agonist counter-screen. CHO-V1R cells, Fluo-8 calcium fluorescence, agonist mode; 0% DMSO, 100% 3 nM vasopressin. hit rate 0.25% among 320,000. activation, % at 3 µM. P37288. AID 2797;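 active means activation above the mean activation of all tested compounds plus 3 SD, per screening run, cut at about 20% in these data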;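 further: signal is peak over basal fluorescence ratio across a 100 second FLIPR read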
TRPN1 counter: zebrafish TRPN1 agonism as TRPML3 agonist counter-screen; HEK293 zebrafish TRPN1-YFP, Fluo-8 calcium fluorescence; scaled: carbachol wells 100%, DMSO wells 0%; activation, % at 3 µM; shares compounds with TRPML3 agonist; hit rate 10% among 310;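 active means mean activation over replicates above a set limit taken from the earlier TRPN1 channel primary screen, cut at about 19% in these data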;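 further: 100% = carbachol and 0% = 0.3% DMSO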
TRPML3 ag conf: confirmation of human TRPML3 channel agonists | HEK293 TRPML3-YFP, Fluo-8 calcium fluorescence; 100% set by carbachol, 0% by DMSO | hit rate 80% among 310 | shares compounds with TRPML3 agonist | activation, % at 3 µM;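 active means activation above a set limit derived from the earlier primary screen, cut at about 12% in these data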
Active calls of the source: *; · = no result shown. This is a sample that favours compounds with a hit; in the whole collection about 0.58% have one here.

SMILES	OXTR agonist	zfTRPN1 agonist	OXTR potentiate	TRPML3 agonist	V1R ag counter	TRPN1 counter	TRPML3 ag conf
CC(Sc1n[nH]c(-c2ccccc2F)n1)C(=O)Nc1ccc(S(N)(=O)=O)cc1 (stereo unspecified)	-0.9	·	-2.2	·	-0.2	·	·
CCC(=O)Nc1cccc(NC(=S)NC(=O)Cc2ccccc2)c1	2.0	0.4	-12.8	-0.1	3.9	·	·
Cn1c(N)c(C(=O)COC(=O)Cc2cccc(C(F)(F)F)c2)c(=O)n(C)c1=O	4.3	·	-10.2	·	2.7	·	·
Cc1ccccc1S(=O)(=O)c1c(C)cc(C)n(C(C)C)c1=O	-1.8	-1.9	4.5	30.4*	-2.6	-3.3	34.5*
COc1ccc(N/N=C(\C#N)C(=N)N2CCCCC2)cc1	0.7	0.0	-7.8	-0.2	-0.6	·	·
O=C(c1ccc(Cl)cc1Cl)N1CCN(c2ccc(N3CCOCC3)nn2)CC1	0.1	·	0.4	·	0.2	·	·
CC1(C)CC(NCCN2CCN(C3=CC(=C(C#N)C#N)CC(C)(C)C3)CC2)=CC(=C(C#N)C#N)C1	-0.7	0.7	-4.6	0.8	-0.7	·	·
COc1cc(/C=C2\SC(=S)N(Nc3ncc(C(F)(F)F)cc3Cl)C2=O)ccc1O	23.9*	15.4	-15.2	12.8*	39.5*	28.8*	14.9*
Cc1c(NC(=S)NC(=O)Cc2ccccc2)cccc1C(=O)O	-0.4	0.6	-4.1	0.8	-0.1	·	·
COc1ccc(S(=O)(=O)N2CCCC(C(=O)NC3CC3)C2)cc1OC (stereo unspecified)	-0.9	·	2.9	·	-0.5	·	·
Cc1ccc(S(=O)(=O)Nc2cc(C(F)(F)F)ccc2N2CCOCC2)c(C)c1	-1.1	6.1	-8.5	47.9*	-0.2	9.7	101.6*
N=C1SCC(=O)N1c1ncc(Cc2cccc(Cl)c2)s1	·	4.4	·	45.1*	·	5.5	25.8*
COc1cc(S(=O)(=O)N(C)C2CCCCC2)c(C)cc1C	·	-2.6	·	54.0*	·	-2.9	63.5*
Cc1ccc(CNc2ccc3c(c2)ncn3C(C)C)cc1	-1.3	13.0	-6.4	36.2*	2.7	36.1*	29.1*
CCOc1ccc(-n2cnnn2)cc1S(=O)(=O)Nc1c(C)cccc1C	0.4	1.0	-3.8	17.8*	0.6	0.3	-0.2
CS(=O)(=O)c1ccc(-c2sc3ccccc3c2C(=O)NCCCN2CCOCC2)cc1	0.6	·	-0.2	·	0.3	·	·
COc1cc(S(=O)(=O)N2CCCCCC2)ccc1Cl	-2.3	-1.6	-9.6	44.0*	5.4	-1.0	61.5*
Cc1cc(F)ccc1S(=O)(=O)N(CC(=O)N1CCOCC1)CC(=O)N1CCOCC1	1.1	·	-0.4	·	1.4	·	·
CCC(C)[C@H](NC(=O)[C@@H]1CSC2c3ccccc3C(=O)N21)C(=O)NCc1ccncc1 (stereo partly specified)	-0.9	·	-4.0	·	-0.8	·	·
O=C(N/C(=C\c1ccco1)C(=O)N1CCCC(CO)C1)c1ccccc1 (stereo unspecified)	5.1	·	-10.8	·	0.1	·	·
C/C(Cl)=C/Cn1c(N2CCCC2)nc2c1c(=O)[nH]c(=O)n2C	-0.2	·	-0.8	·	-0.1	·	·
CCOC(=O)c1c(CSc2ccc(C)cc2)oc2ccc(O)cc12	-1.8	-2.7	-12.2	29.9*	-0.6	-1.2	46.1*
O=S(=O)(c1ccc2ccccc2c1)N1CCCCC1	-2.0	0.5	-0.5	15.9*	-0.9	0.4	12.3*
Cc1ccnc(NS(=O)(=O)c2ccc(-n3cccn3)cc2)c1	1.1	·	-4.1	·	2.7	·	·
Cc1onc(-c2ccccc2)c1C(=O)N(Cc1ccco1)Cc1cccs1	·	-2.2	·	28.7*	·	-3.0	18.9*
SMILES	OXTR agonist	zfTRPN1 agonist	OXTR potentiate	TRPML3 agonist	V1R ag counter	TRPN1 counter	TRPML3 ag conf
CN(C1CCCCC1)S(=O)(=O)c1cccc(C#N)c1	-1.0	0.3	-8.6	63.1*	0.4	0.0	44.0*
Cc1ccc(S(=O)(=O)n2nccc2-c2c(-c3ccccc3)noc2C)cc1	-2.3	1.2	-12.9	119.6*	2.1	-1.1	94.3*
Cc1cc(C)nc(NN2C(=O)/C(=C/c3ccccc3)SC2=S)n1	-0.7	-0.2	1.9	-0.2	-0.2	·	·
O=C1CN(S(=O)(=O)c2ccc(F)cc2)CC(=O)N1CCc1ccccc1	·	-0.4	·	12.3*	·	0.6	23.4*
Cc1ccc(S(=O)(=O)NC(=O)NCCCN2CCOCC2)cc1	0.7	·	-1.7	·	0.8	·	·
Cc1ccc(S(=O)(=O)N2CCc3ccccc3C2CN2C(=O)c3ccccc3C2=O)cc1 (stereo unspecified)	-1.2	0.7	-16.3	22.5*	-0.8	-1.1	13.3*
Cc1ccc(C(=O)NNC(=S)NC(=O)c2ccco2)cc1	45.2*	17.7	-14.9	28.5*	63.9*	39.5*	36.2*
COc1ccc(CC(=O)N2CCN=C2SCc2cccc([N+](=O)[O-])c2)cc1	0.3	0.8	-11.9	0.4	2.8	·	·
COC(=O)c1ccc(/C(O)=C(\C#N)c2nc3ccccc3s2)cc1	9.2	5.7	-9.1	4.3	9.6	·	·
CC(C)(C)N(NC(=O)Nc1ccc(F)cc1)C(=O)c1ccccc1	0.1	0.6	-2.2	0.3	1.3	·	·
CCOC(=O)Cn1c(=O)oc2cc(S(=O)(=O)NCCc3ccc(C)cc3)ccc21	13.2	3.6	-10.1	1.6	10.2	·	·
CC(=Nc1ccccc1O)c1sc2ccccc2c1O	26.9*	15.9	-9.3	11.9*	31.3*	20.7*	8.9
Cc1onc(-c2ccc(Cl)cc2)c1-c1ccnn1S(=O)(=O)c1cccc(C(F)(F)F)c1	1.1	1.5	-12.1	33.0*	1.4	-0.3	51.0*
COC(=O)[C@]1(C)N[C@H](CN(C)S(=O)(=O)c2ccccc2)[C@@H]2C(=O)N(Cc3ccccc3)C(=O)[C@@H]21	0.3	·	1.7	·	0.8	·	·
Oc1c(Cl)cc(Cl)cc1Sc1cc(Cl)cc(Cl)c1O	16.6	16.0	-10.9	12.9*	9.2	29.4*	13.4*
COC(=O)c1cnc(N2CCCN(S(=O)(=O)c3ccccc3)CC2)nc1C(F)(F)F	-3.0	0.5	-12.7	13.5*	-0.3	0.8	13.2*
CN(CC(=O)Nc1ccc(F)cc1)C(=O)CSc1ccc2c(c1)OCCO2	0.1	·	-3.6	·	0.0	·	·
Cn1cccc1/C=N/n1c(-c2ccco2)n[nH]c1=S	-0.1	2.4	0.3	6.8	-0.9	·	·
CC(C)Oc1ccc(/C=N/NC(=O)C(CSCc2ccccc2)NC(=O)c2ccc([N+](=O)[O-])cc2)cc1 (stereo unspecified)	-1.7	0.8	-14.7	52.9*	-0.9	5.8	78.2*
CCCCn1c(C)cc(C)c(S(=O)(=O)c2ccccc2C)c1=O	-1.4	-1.6	-9.1	17.8*	-0.9	-2.0	58.3*
Fc1ccc(Nc2nnc(C(F)(F)F)s2)cc1Cl	9.7	18.5	-17.9	16.7*	8.5	15.5	9.1

Screening results from PubChem BioAssay.
